# Activity calls are given as the source filed them. The rule behind the calls is not given here.
# What was measured:
# [1] = test system: Radical scavenging activity; assay: Antioxidant activity assessed as DPPH radical scavenging activity; format: functional
# How it was run: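 Radical scavenging against DPPH with rutin as the reference standard. The value is the concentration in µM needed to scavenge 50% of DPPH free radicals.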
# [2] = target: Acetylcholinesterase (Homo sapiens) (UniProt P22303); assay: Inhibition of acetylcholinesterase at 1.0 uM by TLC screening assay
# [3] = target: Acetylcholinesterase (Homo sapiens) (UniProt P22303); assay: Inhibition of acetylcholinesterase at 0.1 uM by TLC screening assay
# How it was run: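 TLC bioautography on silica gel. Samples in MeOH or MeOH-CH2Cl2 at 0.1 and 1.0 mM were spotted (2 µL), with physostigmine and galanthamine references at 0.1 and 0.01 µM. The plate was sprayed to saturation with 1:1 1 mM DTNB/[…] iodide in buffer, dried 5 min, then sprayed with 3 U/mL AChE. White spots on a yellow background were scored as inhibition.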
# Acetylcholinesterase = target: T1, Acetylcholinesterase (Rattus norvegicus, UniProt P37136); assay: Inhibition of rat brain acetylcholinesterase by colorimetric method
# T1 sequence (P37136 whole entry): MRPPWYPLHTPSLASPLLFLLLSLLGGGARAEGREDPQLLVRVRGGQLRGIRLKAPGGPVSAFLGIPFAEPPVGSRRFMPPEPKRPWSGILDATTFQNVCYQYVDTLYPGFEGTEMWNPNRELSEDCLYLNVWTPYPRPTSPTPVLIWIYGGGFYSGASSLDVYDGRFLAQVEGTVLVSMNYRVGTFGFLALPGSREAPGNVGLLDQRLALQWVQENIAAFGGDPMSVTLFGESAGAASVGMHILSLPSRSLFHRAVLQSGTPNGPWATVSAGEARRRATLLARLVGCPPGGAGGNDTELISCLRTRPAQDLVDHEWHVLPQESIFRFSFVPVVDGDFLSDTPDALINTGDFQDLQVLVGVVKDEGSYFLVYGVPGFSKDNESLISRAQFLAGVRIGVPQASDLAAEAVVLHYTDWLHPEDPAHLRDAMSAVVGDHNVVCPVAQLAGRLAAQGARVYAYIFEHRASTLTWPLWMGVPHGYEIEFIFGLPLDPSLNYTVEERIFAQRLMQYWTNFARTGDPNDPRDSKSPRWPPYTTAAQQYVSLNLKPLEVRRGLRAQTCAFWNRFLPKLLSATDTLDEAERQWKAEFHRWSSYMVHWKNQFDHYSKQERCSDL
# Acetylcholinesterase (Homo sapiens), sequence (P22303 whole entry): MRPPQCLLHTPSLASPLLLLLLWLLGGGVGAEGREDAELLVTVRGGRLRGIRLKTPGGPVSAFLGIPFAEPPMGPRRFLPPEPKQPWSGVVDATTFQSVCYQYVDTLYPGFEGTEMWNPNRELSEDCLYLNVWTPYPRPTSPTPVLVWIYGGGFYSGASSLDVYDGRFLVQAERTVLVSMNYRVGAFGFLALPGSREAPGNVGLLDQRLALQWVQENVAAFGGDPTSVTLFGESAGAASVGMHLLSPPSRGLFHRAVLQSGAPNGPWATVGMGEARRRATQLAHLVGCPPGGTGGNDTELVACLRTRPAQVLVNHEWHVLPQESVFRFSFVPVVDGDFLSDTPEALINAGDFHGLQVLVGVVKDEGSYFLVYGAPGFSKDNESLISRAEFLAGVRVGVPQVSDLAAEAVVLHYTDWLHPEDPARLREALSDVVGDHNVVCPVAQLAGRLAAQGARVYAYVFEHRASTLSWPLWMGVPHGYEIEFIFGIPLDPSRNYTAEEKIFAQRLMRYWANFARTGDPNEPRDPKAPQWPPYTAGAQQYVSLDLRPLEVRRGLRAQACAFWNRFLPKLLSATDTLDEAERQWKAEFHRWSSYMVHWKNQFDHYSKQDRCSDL
SMILES,IC50 [1] [µM],further results
C=CC1C(CC2=NCCc3c2[nH]c2ccccc32)C(C(=O)OC)=CO[C@H]1O[C@@H]1O[C@H](CO)[C@@H](O)[C@H](O)[C@H]1O (stereo partly drawn),55.1,–
C=CC1C(C[C@@H]2NC(C(=O)O)Cc3c2[nH]c2ccccc32)C(C(=O)OC)=CO[C@H]1O[C@@H]1O[C@H](CO)[C@@H](O)[C@H](O)[C@H]1O (stereo partly drawn),47.1,–
C=CC1C(CC2=NCCc3c2[nH]c2ccccc32)C(C(=O)O)=CO[C@H]1O[C@@H]1O[C@H](CO)[C@@H](O)[C@H](O)[C@H]1O (stereo partly drawn),52.3,–
C=CC1C(Cc2nc(C(=O)O)cc3c2[nH]c2ccc(O)cc23)C(C(=O)OC)=CO[C@H]1O[C@@H]1O[C@H](CO)[C@@H](O)[C@H](O)[C@H]1O (stereo partly drawn) [CORDIFOLINE],18.3,–
C=C[C@H]1[C@H](O[C@H]2O[C@H](CO)[C@@H](O)[C@H](O)[C@H]2O)OC=C(C(=O)OC)[C@H]1Cc1nc(C(=O)O)cc2c1[nH]c1ccccc12 [DESOXYCORDIFOLINE],49.9,Activity [2]: Active
Cc1nc(C(=O)O)cc2c1[nH]c1ccccc12 [HARMAN-3-CARBOXYLIC ACID],45.5,–
C[C@@H]1O[C@@H](OC[C@H]2O[C@@H](Oc3c(-c4ccc(O)c(O)c4)oc4cc(O)cc(O)c4c3=O)[C@H](O)[C@@H](O)[C@@H]2O)[C@H](O)[C@H](O)[C@H]1O [RUTIN],12.3,–
C=C[C@H]1[C@H](O[C@@H]2O[C@H](CO)[C@@H](O)[C@H](O)[C@H]2O)OC=C(C(=O)OC)[C@H]1C[C@@H]1NCCc2c1[nH]c1ccccc21 [STRICTOSIDINE],56,–
C=CC1C(C[C@@H]2NCCc3c2[nH]c2ccccc32)C(C(=O)O)=CO[C@H]1O[C@@H]1O[C@H](CO)[C@@H](O)[C@H](O)[C@H]1O (stereo partly drawn) [STRICTOSIDINIC ACID],49.7,–
C=C[C@H]1[C@@H](/C(=C/O)C(=O)OC)C[C@H]2c3[nH]c4ccccc4c3CCN2[C@H]1O[C@H]1O[C@@H](CO)[C@H](O)[C@@H](O)[C@@H]1O [TURBINATINE],50.9,Activity [3]: Active; IC50 (Acetylcholinesterase): 1.86 µM

# Source: ChEMBL document CHEMBL1148950, “Indole glucoalkaloids from Chimarrhis turbinata and their evaluation as antioxidant agents and acetylcholinesterase inhibitors” (J Nat Prod, 2004)
